Calls of active or inactive are those of the source. The calls are words filed in the database; no cut-off is given here.
Assays:
Homo sapiens [1] = species on record: Homo sapiens; assay: Inhibition of NF-kappaB in HUVECtert assessed as reduction in cyclin D1 mRNA expression level at 2 uM measured up to 240 mins by qRT-PCR analysis
How it was run: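 HUVECtert incubated without TNFα with 2 μM agent, 1 μM cycloheximide or 0.1% DMSO for 0.5−4 h; cyclin D1 mRNA by qRT-PCR, 2−ΔΔCt analysis.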

Homo sapiens [2] = species on record: Homo sapiens; assay: Inhibition of de novo protein synthesis in HUVECtert at 2 to 5 uM after 30 mins by Click-iT OPP/Alexa fluor 488 picolyl azide reagent based confocal fluorescence microscopy; type: functional
How it was run: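 Cells on gelatin coverslips (24 h) exposed 30 min to agent (2 or 5 μM; cycloheximide 1, 3.5, 35 μM) or 0.1% DMSO, then 20 μM OPP for 30 min; formaldehyde fixation, Triton permeabilisation, Alexa 488 picolyl azide click reaction 30 min, nuclear counterstain; confocal imaging at 10×, constant gain and exposure.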

[3] = target: T1, NF-kappa-B inhibitor alpha (Homo sapiens) (UniProt P25963); assay: Inhibition of IkappaBalpha degradation in TNFalpha-stimulated HUVECtert at 2 uM pretreated for 30 mins followed by TNFalpha stimulation measured after 5 to 15 mins by Western blot analysis
T1 sequence (whole entry): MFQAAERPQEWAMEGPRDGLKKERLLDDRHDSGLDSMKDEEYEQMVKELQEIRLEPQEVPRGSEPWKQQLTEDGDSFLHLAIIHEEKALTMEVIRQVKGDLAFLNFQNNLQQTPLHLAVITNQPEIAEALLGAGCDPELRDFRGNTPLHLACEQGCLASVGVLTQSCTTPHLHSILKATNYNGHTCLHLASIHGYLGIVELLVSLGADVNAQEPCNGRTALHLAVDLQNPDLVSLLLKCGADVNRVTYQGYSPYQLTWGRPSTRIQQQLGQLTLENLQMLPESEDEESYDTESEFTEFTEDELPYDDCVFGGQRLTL
How it was run: (§1)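 HUVECtert on gelatin-coated dishes pretreated with 2 μM agent or 0.1% DMSO, then TNFα 10 ng/mL; p-IKKα/β, p-IκBα and total IκBα immunoblotted at 5 or 15 min post-stimulation, actin loading control; means ± SD, n = 3, one-way ANOVA/Dunnett.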

Homo sapiens [4] = species on record: Homo sapiens; assay: Inhibition of NF-kappaB in HUVECtert assessed as reduction in TNFalpha-induced ICAM-1 mRNA expression level at 0.5 to 5 uM pretreated for 30 mins followed by TNFalpha stimulation measured after 4 hrs by qRT-PCR analysis
[5] = target: T2, Inhibitor of nuclear factor kappa-B kinase subunit alpha (Homo sapiens) (UniProt O15111); assay: Inhibition of IKKalpha phosphorylation level in TNFalpha-stimulated HUVECtert at 2 uM pretreated for 30 mins followed by TNFalpha stimulation measured after 5 to 15 mins by Western blot analysis; how it was run: as §1
T2 sequence (whole entry): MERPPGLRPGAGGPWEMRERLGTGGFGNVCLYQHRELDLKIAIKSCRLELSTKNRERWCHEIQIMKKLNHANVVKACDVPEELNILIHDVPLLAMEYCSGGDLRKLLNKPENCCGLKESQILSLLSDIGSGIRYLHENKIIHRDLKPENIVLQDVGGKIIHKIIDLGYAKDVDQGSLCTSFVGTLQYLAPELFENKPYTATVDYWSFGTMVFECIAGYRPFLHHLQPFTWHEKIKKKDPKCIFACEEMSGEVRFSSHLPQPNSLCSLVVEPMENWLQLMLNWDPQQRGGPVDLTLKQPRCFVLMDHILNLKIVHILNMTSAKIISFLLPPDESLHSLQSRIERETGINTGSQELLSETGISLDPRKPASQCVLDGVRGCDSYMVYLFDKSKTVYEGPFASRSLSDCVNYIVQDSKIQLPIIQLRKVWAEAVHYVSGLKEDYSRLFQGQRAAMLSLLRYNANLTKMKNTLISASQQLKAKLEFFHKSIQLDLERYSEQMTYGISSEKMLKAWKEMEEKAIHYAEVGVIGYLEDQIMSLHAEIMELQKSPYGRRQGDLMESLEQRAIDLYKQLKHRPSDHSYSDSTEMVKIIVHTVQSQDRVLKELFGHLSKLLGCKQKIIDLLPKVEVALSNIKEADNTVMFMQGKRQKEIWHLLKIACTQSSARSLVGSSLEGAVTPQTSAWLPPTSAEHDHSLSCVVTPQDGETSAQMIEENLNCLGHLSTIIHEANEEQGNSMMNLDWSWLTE

Homo sapiens [6] = species on record: Homo sapiens; assay: Inhibition of NF-kappaB in HUVECtert assessed as reduction in TNFalpha-induced VCAM-1 mRNA expression level at 5 uM pretreated for 30 mins followed by TNFalpha stimulation measured after 4 hrs by qRT-PCR analysis
Homo sapiens [7] = species on record: Homo sapiens; assay: (§2) Inhibition of NF-kappaB in HUVECtert assessed as reduction in TNFalpha-induced E-selectin expression level pretreated for 30 mins followed by TNFalpha stimulation measured after 5 hrs by flow cytometry
How it was run: (§3)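 FITC-antibody surface staining, flow cytometry; expression relative to TNFα-stimulated control. Parthenolide 10 μM as positive control; means ± SD, n = 3, one-way ANOVA/Dunnett versus vehicle.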

[8] = as §2; set-up: species or system Homo sapiens; how it was run: as §3
Homo sapiens [9] = species on record: Homo sapiens; assay: Inhibition of NF-kappaB in HUVECtert assessed as reduction in TNFalpha-induced E-selectin mRNA expression level at 0.5 to 5 uM pretreated for 30 mins followed by TNFalpha stimulation measured after 2 hrs by qRT-PCR analysis
Homo sapiens [10] = species on record: Homo sapiens; assay: Cytotoxicity against HUVECtert assessed as reduction in cell viability after 18 hrs by resazurin dye based fluorescence assay; type: functional
How it was run: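 HUVECtert (passage ≤15) seeded on gelatin-coated wells, grown 48 h, then exposed to test agent or 0.1% DMSO vehicle, with or without TNFα; digitonin 100 μg/mL as positive control. After 18 h, supernatant removed, cells washed, then 2 h with 10 μg/mL resazurin in PBS; metabolic conversion read relative to vehicle.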

[11] = Effect on basal ICAM-1 expression level in HUVECtert at 0.5 to 10 uM incubated for 30 mins by flow cytometry; type: ADME; details: human, 0.5 h
How it was run: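 Unstimulated HUVECtert treated with 0.5−10 μM test agent without TNFα; surface VCAM-1, ICAM-1 or E-selectin stained with FITC-labelled antibodies and read by flow cytometry.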

Homo sapiens [12] = species on record: Homo sapiens; assay: Inhibition of NF-kappaB in HUVECtert assessed as reduction in TNFalpha-induced VCAM-1 mRNA expression level at 0.5 uM pretreated for 30 mins followed by TNFalpha stimulation measured after 4 hrs by qRT-PCR analysis
Homo sapiens [13] = species on record: Homo sapiens; assay: (§4) Inhibition of NF-kappaB in HUVECtert assessed as reduction in TNFalpha-induced VCAM-1 expression level pretreated for 30 mins followed by TNFalpha stimulation measured after 18 hrs by flow cytometry; how it was run: as §3
[14] = as §4; set-up: species or system Homo sapiens; how it was run: as §3

Compound: CC1=CC(=O)[C@@H](O)[C@@]2(C)[C@H]1CC(=O)[C@@]1(C)[C@H]3C(=O)O[C@H]([C@@H]3C)[C@H](O)[C@@H]12 [EURYCOMALACTONE]
- inhibition (Homo sapiens [1]): inactive
- inhibition (Homo sapiens [2]): Active
- inhibition [3]: inactive
- inhibition (Homo sapiens [4]): inactive
- inhibition [5]: inactive
- inhibition (Homo sapiens [6]): Active
- inhibition (Homo sapiens [7]): Dose-dependent effect
- IC50 [8]: 560 nM
- inhibition (Homo sapiens [9]): inactive
- Activity (Homo sapiens [10]): inactive
- Activity [11]: Non-Toxic
- inhibition (Homo sapiens [12]): inactive
- inhibition (Homo sapiens [13]): Dose-dependent effect
- IC50 [14]: 540 nM
